The values below come from article PMC6147618 (Molecules : A Journal of Synthetic Chemistry and Natural …, 2005).

SMILES strings stand for the structures.

The test system of one series is P450. The settings on record: cited from earlier work.
A further series deals with Caco-2 monolayers. The series is described as follows: Caco-2 monolayer permeability. The class given is in vitro ADME. The settings on record: Hank's balanced salt solution, 25 mM HEPES pH 7.4, 37°C. An outline of the steps: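 Caco-2 cells were grown in DMEM with 10% foetal bovine serum, 2mM L-glutamine and 1% non-essential amino acids, at 37°C, 95% humidity and 5% CO2, on Transwell polycarbonate inserts. Transport was run in air at 37°C and 95% humidity, in HBSS with 25mM HEPES (pH 7.4). Values are means ± sd of 5 monolayers, or n = 3 for co-incubation experiments.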

Regarding `C/C=C\C=C/CC/C=C/C=C/C(=O)NCC(C)C` [compound 1, (2E,4E,8Z,10Z)-N-isobutyldodeca-2,4,8,10-tetraenamide], the P450-mediated metabolism entry with P450 (in the absence of alkylamide 3) is “rapid metabolism”.

As for `C#CC#CCCCC/C=C/C(=O)NCC(C)C` [compound 3, (2E)-N-isobutylundeca-2-ene-8,10-diynamide], in the series on P450 (alkylamide 3 present together with 1), the “effect on P450-mediated metabolism of alkylamide 1” value is given as “prevented the rapid metabolism of 1”. For the same compound, the “diffusion across the Caco-2 monolayers” value with Caco-2 monolayers is listed as “rapidly diffuse”.

`O=C(/C=C/c1ccc(O)c(O)c1)O[C@@H](C(=O)O)[C@@H](OC(=O)/C=C/c1ccc(O)c(O)c1)C(=O)O` [cichoric acid]: in the series with Caco-2 monolayers, the “diffusion across the Caco-2 monolayers” value is on record as “non-diffusing”.
